dFosB activator – mouse delta FosB homodimer activation | activation, % at 25 µM | purified delta FosB, TAMRA-CDK5 oligo fluorescence polarization; percent of positive-control signal above neutral wells | AID 493131 | 340,000 tested, 0.99% active;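 active = mean activation above about 17%, with every replicate also reaching it, limit read from the data, passing the limit was not always enough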
Target sequence (P13346 whole entry, looked up): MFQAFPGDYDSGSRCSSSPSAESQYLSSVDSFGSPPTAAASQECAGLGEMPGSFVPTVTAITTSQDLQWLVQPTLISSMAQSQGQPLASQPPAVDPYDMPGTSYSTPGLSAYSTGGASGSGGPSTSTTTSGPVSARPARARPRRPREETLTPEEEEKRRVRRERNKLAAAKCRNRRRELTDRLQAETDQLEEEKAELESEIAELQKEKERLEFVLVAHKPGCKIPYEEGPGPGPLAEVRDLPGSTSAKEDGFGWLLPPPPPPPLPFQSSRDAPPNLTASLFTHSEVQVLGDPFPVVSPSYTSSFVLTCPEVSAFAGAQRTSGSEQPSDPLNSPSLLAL
Env fusion inh – inhibitors of HIV Env-mediated cell fusion. HeLa-JRFL Env/CEM21 cell fusion, luciferase. inhibition, % at 12.3 µM. 360,000 tested, 1.1% active. AID 651610;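 active = mean replicate inhibition score of at least 50 and every replicate individually at or above 50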;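 also: 0% = plate neutral controls and 100% = maraviroc near 300 nM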
CDK5 p35 inh – blocks human CDK5/p35 kinase activity; Q00535+Q15078; Recombinant CDK5/p35, ADP-Glo luminescence, 60 min; inhibition, % at 10 µM; 330,000 tested, 0.01% active;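 active = highest replicate inhibition of at least 50% and at least 75% of replicates reaching 50%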;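 also: plate controls were DMSO neutral control for no effect and GW8510 at 10 µM for full effect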
PAX8 inh HTS – inhibitors of PAX8 transcriptional activity in RMG-I cells; inhibition, % at 12.6 µM; RMG-I TPO-luciferase reporter, SteadyGlo, 24 h; AID 652154; 360,000 tested, 1.2% active;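 active = mean replicate inhibition at least 60% with every replicate also reaching 60%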;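 also: luciferase light reporting Pax8 driven TPO promoter activity; plate controls were median of neutral control wells for no effect and mitoxantrone controls for full effect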
INS-1E GSIS act – primary screen for activators of insulin secretion dependent on glucose, INS-1E cells, GLuc reporter luminescence; INS-1E GLuc reporter insulin secretion, 2-3 h; activation, % at 16.6 µM; 370,000 tested, 0.61% active; AID 743287;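 active = lowest replicate activation of at least 40%, so every replicate reaches that level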;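 also: 0% = median of neutral control wells and 100% = median of IBMX positive control wells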
Cneo AK release – causes C. neoformans cell lysis. adenylate kinase release luminescence, 4 h; normalised: neutral wells 0, clomiphene wells 100. lysis activity, % at 15 µM. 360,000 tested, 0.2% active;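 active = mean lysis activity across replicates of at least 80%, whatever share of replicates individually reach that level; inactive = mean lysis activity below 80%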
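Material: C. neoformans cells; Schedule: 4 h static compound exposure, 37 °C, read 1 h post-reagent; Measured by: adenylate kinase release luminescence; Read-out: signal increase indicating cell lysis; Controls: Clomiphene as positive lysis control.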
Starred values were filed as active, the others as inactive; i = inactive; . = no result given; [ ] = remark or other dose. This is a sample that favours compounds with a hit; in the whole collection about 2.9% have one here.

SMILES	dFosB activator	Env fusion inh	CDK5 p35 inh	PAX8 inh HTS	INS-1E GSIS act	Cneo AK release
C[C@@H]1CN([C@H](C)CO)C(=O)c2cccc(NC(=O)c3ccncc3)c2O[C@@H]1CN(C)Cc1ccc(C(=O)O)cc1	-5.4	113.9*	-2.4	-44.4	-0.9	11.9
Cc1noc(C)c1S(=O)(=O)N(C)C[C@@H]1Oc2ccc(NC(=O)Nc3cccc4ccccc34)cc2CC(=O)N([C@H](C)CO)C[C@@H]1C	.	78.7*[16.7 µM]	.	-7.6	0.2	-1.7
CCNC(=O)C[C@@H]1CC[C@@H]2[C@H](COC[C@@H](O)CN2C(=O)c2ccccn2)O1	.	64.7*[16.7 µM]	.	-9.4	-0.2	0.6
Cc1ccc(NCc2cccc(B(O)O)c2)cc1	-5.2	25.0	0.3	-33.6	42.8*	2.8
Oc1ccc(C=NNc2ccccn2)c(O)c1	3.2	69.1*	3.6	-5.0	-4.6	.
CCC(=O)N1C[C@H](O)COC[C@@H]2O[C@@H](CC(=O)NCc3ccccc3Cl)CC[C@H]21	.	.	.	.	7.9	116.6*
C[C@H]1CN([C@@H](C)CO)C(=O)c2cc(-c3ccc(F)cc3)cnc2O[C@@H]1CN(C)CC1CCCC1	.	6.1[16.7 µM]	.	.	2.9	2.5
C[C@@H]1CCCCO[C@@H](CN(C)C(=O)c2ccncc2)[C@H](C)CN([C@@H](C)CO)C(=O)c2cc(NC(=O)c3ccccc3)ccc2O1	.	-13.6[16.7 µM]	.	1.4	20.8	16.7
COc1cccc(C2CC(c3ccc(C)cc3)Nc3nc(N)nn32)c1 (stereo not given)	-0.6	9.5	-4.7	-17.0	-19.1	-0.1
O=[N+]([O-])c1cc(-c2nnc(-c3ccccc3)o2)ccc1Oc1ccc(Cl)cc1	2.9	.	0.3	97.8*	5.7	0.4
C[C@H]1CCCCO[C@H](CN(C)S(=O)(=O)c2ccc(Cl)cc2)[C@@H](C)CN([C@@H](C)CO)C(=O)c2cc(NS(=O)(=O)c3ccc(F)cc3)ccc2O1	.	5.9[16.7 µM]	.	86.3*	0.8	0.8
CC(=O)Nc1cc(-c2cccc(C(=O)NCCN(C)C)c2)cn2c(-c3cccc(C(F)(F)F)c3)cnc12	.	32.3	.	106.4*	169.8*	3.7
CN=c1scc(-c2ccc(F)cc2)n1/N=C/c1ccc(O)c(O)c1	0.5	-49.4	-4.1	66.4*	0.5	.
C[C@@H]1CCCCO[C@H](CN(C)C(=O)Nc2cccc3ccccc23)[C@@H](C)CN([C@H](C)CO)C(=O)c2cc(NC(=O)Nc3ccc(C(F)(F)F)cc3)ccc2O1	.	-12.1[16.7 µM]	.	1.5	12.4	-2.4
CCCC(=O)Nc1ccc2c(c1)C(=O)N(C)C[C@H](OC)[C@H](C)CN(Cc1ccc(-c3ccccn3)cc1)[C@H](C)CO2	.	.	.	-40.4	-9.8	-1.4
NC(=O)C(C(=O)/C=C/c1ccc(Cl)cc1)=C1SCCS1	7.1	-104.1	-7.2	88.6*	22.9	-3.9
C[C@H](O)C#Cc1ccc2c(c1)O[C@H](CN(C)C(=O)Cc1ccccn1)[C@@H](C)CN([C@@H](C)CO)S2(=O)=O	.	-10.5[16.7 µM]	.	.	6.2	53.8
CC(=O)Nc1nc(C)c(C(C)=O)s1	-5.9	-19.6	-0.8	8.5	.	-0.5
CC1CCN(C(=O)CSc2nnc(-c3ccccc3F)o2)CC1	-0.1	-11.5	-1.3	-19.4	63.1*	-0.3
C[C@H]1CN([C@@H](C)CO)C(=O)Cc2cc(NC(=O)Cc3ccccc3)ccc2O[C@H]1CN(C)S(=O)(=O)c1ccccc1	.	72.6*[16.7 µM]	.	-1.3	-0.1	1.3
COc1ccc(/C=C/C(=O)OCC(=O)NC2CCS(=O)(=O)C2)cc1 (stereo not given)	2.8	-4.9	-0.5	-6.8	-6.4	-0.4
O=C(C[C@@H]1CC[C@H]2[C@@H](COC[C@@H](O)CN2Cc2ccc(Oc3ccccc3)cc2)O1)N1CCN(c2ccccc2)CC1	.	59.0*[16.7 µM]	.	64.3*	-13.2	2.9
c1cc2c(cc1C1=NNC(=NC3CC3)SC1)OCCO2	-11.0	65.4*	20.2	95.8*	-3.9	.
CN1C(=O)c2cc(NC(=O)C3CCOCC3)ccc2OC[C@H]2O[C@@H](CC(=O)NCc3ccc4c(c3)OCO4)CC[C@H]21	.	-9.0[16.7 µM]	.	-4.6	3.9	-2.7
CCOc1ccc(NC(=O)COC(=O)c2ccc(S(=O)(=O)N3CCOCC3)cc2)cc1	10.2	2.4	1.1	4.5	7.9	-3.6
SMILES	dFosB activator	Env fusion inh	CDK5 p35 inh	PAX8 inh HTS	INS-1E GSIS act	Cneo AK release
CC(=O)N/C(=C\c1ccccc1)C(=O)OCC(=O)NC(C)C12CC3CC(CC(C3)C1)C2 (stereo not given)	-7.9	106.3*	-1.8	-2.1	-15.5	.
CN1c2ccc(-c3ccccc3)cc2[C@@H]2[C@@H](CCN2C(=O)NC2CCCCC2)[C@@H]1CO	.	8.7[16.7 µM]	.	81.3*	-23.1	.
C[C@H](CO)N1C[C@H](C)[C@@H](CN(C)C(=O)c2ccc3c(c2)OCO3)Oc2ncc(C#Cc3ccccc3F)cc2C1=O	.	-1.9[16.7 µM]	.	.	-16.1	-0.8
Cc1cccc(C)c1NC(=O)c1nc(S(=O)(=O)Cc2ccccc2)ncc1Cl	-8.5	-85.7	-1.5	27.8	7.7	5.6
C[C@@H]1CCCCO[C@H](CN(C)CC2CC2)[C@H](C)CN([C@@H](C)CO)C(=O)c2cc(NS(=O)(=O)c3ccc(Cl)cc3)ccc2O1	.	5.9[16.7 µM]	.	6.8	-4.8	-0.8
C[C@@H](NC(=O)C[C@H]1C=C[C@@H](NC(=O)Cc2ccccn2)[C@H](CO)O1)c1ccccc1	.	.	.	.	13.2	-1.1
Cn1c(=O)n(-c2cccc(Cl)c2)c(=O)c2c3c(sc21)COC(C)(C)C3	0.4	113.6*	1.4	.	.	1.4
COc1cccc(NC(=O)CN(C)C(=O)Cn2[nH]c(=O)c3ccccc3c2=O)c1	-6.7	-1.4	1.1	18.6	41.5*	-1.1
COc1cc(OC)cc(C(=O)NCC(=O)OCC(=O)c2cc(C)n(Cc3ccco3)c2C)c1	-14.9	-4.2	0.0	91.7*	.	-5.5
CO[C@@H]1CN(C)C(=O)c2cc(NC(=O)c3ccccc3F)ccc2OC[C@@H](C)N(CC2CC2)C[C@@H]1C	.	.	.	78.9*	6.8	-44.6
C[C@H]1CN([C@@H](C)CO)C(=O)Cc2cc(NC(=O)Nc3ccccc3)ccc2O[C@@H]1CN(C)S(=O)(=O)c1cn(C)cn1	.	-12.8[16.7 µM]	.	-8.4	9.1	-0.8
O=C(/C=C/c1cccnc1)c1ccc([N+](=O)[O-])cc1	-8.6	5.0	-3.5	1.8	-4.3	0.4
CO[C@@H]1CN(C)C(=O)c2ccc(NC(=O)C3CCCCC3)cc2OC[C@@H](C)N(C(=O)c2ccccc2)C[C@H]1C	.	-19.8[16.7 µM]	.	0.5	-14.2	0.0
C[n+]1c2n(c3ccccc31)N=C(c1ccc(-c3ccccc3)cc1)CS2	-30.9	66.0*	-0.3	95.7*	-35.6	.
CCOC(=O)c1c(C)[nH]c(C)c1C(=O)COC(=O)[C@@H](NC(=O)c1ccccc1OCC)C(C)C	-19.8	102.4*	-0.6	.	-25.1	1.3
CC(=O)c1sc(NC(=O)c2cccc(C)c2)nc1C	-26.1	-76.0	-0.8	-167.7	-21.6	.
COc1ccc(NC(=O)N(C)C[C@@H]2Oc3c(NC(=O)NC(C)C)cccc3C(=O)N([C@H](C)CO)C[C@@H]2C)cc1	.	.	.	3.1	5.5	-1.4
CCC(=O)OCCNc1cc(Sc2nc3ccccc3[nH]2)c2nonc2c1[N+](=O)[O-]	-3.6	-73.2	0.8	45.1	87.6*	.
Cc1ccc(C)c(NC(=O)COC(=O)c2cccc3c2C(=O)c2ccccc2C3=O)c1	-10.1	26.6	-3.4	63.8*	-2.6	0.8
O=C(c1ccc2c(c1)OCCO2)N1CCN(c2ccc(C(F)(F)F)cn2)CC1	.	21.9	.	11.9	-21.7	0.7
O=C(NCc1ccccc1)c1c[nH]c2ccc(S(=O)(=O)Nc3ccc4c(c3)OCCO4)cc2c1=O	-4.1	.	-0.7	.	-7.6	0.2
CC1=CC(=O)C=C(C)C1=NOS(=O)(=O)c1ccccc1	-0.7	.	2.0	.	186.1*	-6.4
Nc1cc(=O)[nH]c(SCCSc2ccccc2)n1	-5.9	58.4*	-0.8	18.1	2.0	3.1

Assay outcomes as filed in PubChem.
